The series in a line: Toxicity liver stage against HepG2, at 10uM. The format is cell-based. Also noted: test concentration 10 uM, cell line HepG2-A16-CD81EGFP. Conditions: human, HepG2-A16-CD81EGFP cells; read-out: INHIBITION
In a few lines:
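Uninfected HepG2-A16-CD81EGFP cells, 3 × 10^3 per well, 1536-well, plated on prespotted compound at 10 μM final, parasite-free screening media added to match infected plates; puromycin 10 μM positive, DMSO 0.5% negative; run in parallel with 48 h PbLuc assay at 37 °C, 5% CO2; viability by CellTiter-Glo luminescence, normalized to controls.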
Turning to `Cc1nc(CCNC(=O)NCc2ccc(N(C)C)nc2)cs1`, the cytotoxicity at 10 µM is -11.3%.
The figure for `CCN(CC)CC[C@H]1CN(C(=O)c2ccc(F)cc2)CC[C@H]1CC(=O)O` is 3.1%; for `Cc1nnc(SC2CCc3ccccc3NC2=O)n1C` (stereo not given) it is -1.31%.
The figure for `CS(=O)(=O)N1CCN(c2cc(-n3cccc3)ncn2)CC1` is 4.65%; for `CC(C)CN1C(=O)C2(CCN(Cc3ccc(F)cc3)C2)c2ccccc21` (stereo not given) it is 13%.
Under `Cn1ccc(C(=O)NC2CCC23CCN(Cc2nccs2)CC3)c1` (stereo not given) stands -136%; under `COc1cccc(-c2cc(C(=O)N3N=C(C)CC3(O)C(F)(F)F)[nH]n2)c1` (stereo not given), 5.97%.
In the case of `CCn1cc(S(=O)(=O)N2CCN(C(=O)c3cc(Br)cs3)CC2)c(C)n1`, the cytotoxicity at 10 µM is 2.73%.
Under `CC(C(=O)O)n1nc(C(F)(F)F)c(Br)c1C1CC1` (stereo not given) stands 10.3%; under `O=C(Cc1cccs1)N1CCC(O)(CN2CCc3ccccc3C2)C1` (stereo not given), -1.47%.
The figure for `CN(C(=O)C1CCOCC1)[C@@H]1CCC[C@@H](N2CCOCC2)[C@@H]1O` is 2.19%; for `Cc1cnc(C2CCCN(C(=O)c3c[nH]c(=O)[nH]c3=O)C2)s1` (stereo not given) it is -1.58%.
The figure for `CC(=O)N1CCOC(c2cc(N3CC(O)C3)nc(C)n2)C1` (stereo not given) is 3.16%.
`COCCC(=O)N1CCC(c2noc3nc(C)cc(C(F)(F)F)c23)CC1`: the cytotoxicity at 10 µM is 4.45%.
Under `Nc1nc(C2CCN(C(=O)c3cncs3)CC2)cs1` stands -1.49%.
The figure for `CCCN1Cc2ccccc2NC(=O)C12CCNC2` (stereo not given) is 5.92%.
Under `Cc1cc(C)n(-c2cccc(NC(=O)N3CCC[C@@H]3CO)c2)n1` stands 13.9%; under `Cc1ccc(N2CCCN(C(=O)c3cccc4c3ccn4C)CC2)nn1`, 0.983%.
As to `Cc1oc(NC(=O)C(C)N2CCN(C(C)(C)CO)CC2)c(C#N)c1C` (stereo not given), the cytotoxicity at 10 µM was -3.62%.
The figure for `CCOC(=O)c1cnn(C2CCN(C(=O)CCC(C)C)CC2)c1N` is -0.12%.
Take `Cc1nc(C)n(CC2CCCN2CC(=O)Nc2nncs2)n1` (stereo not given): the cytotoxicity at 10 µM was 14.3%.
As to `C=C(C)CN(CC)Cc1nc(CC)no1`, the cytotoxicity at 10 µM is 12.6%.
Under `CNC(=O)c1cccc(NC(=O)NC(C)c2cc(C)oc2C)c1C` (stereo not given) stands -9.26%.
Under `CC(=O)N(CCC(=O)NC1(C#N)CCC1)Cc1ccccc1` stands 12.6%.
In the case of `CCc1cc(CNC(=O)Nc2cc(F)cc(N3CCCC3)c2)on1`, the cytotoxicity at 10 µM came out at 4.79%.
Consider `CN(C)Cc1nc(C2(NC(=O)Nc3cccc(F)c3)CCCC2)no1`, for which the cytotoxicity at 10 µM was 2.32%.
Under `Cc1cc(C(=O)Nc2ccn(CCCN3CCCC3)n2)no1` stands -4.13%; under `Cc1cccc(N(CC(=O)N2CCCCC2)Cc2nc(=O)[nH][nH]2)c1`, -2.85%.
Turning to `CCOCc1ccccc1NC(=O)NC1CCN(CC(F)(F)F)C1` (stereo not given), the cytotoxicity at 10 µM was 1.81%.
Under `Cc1nnc(NC(=O)CN(C)CC2CCCN2c2cccnn2)s1` (stereo not given) stands -15%; under `N#CCCN(C(=O)CN1CCCC1Cc1ccccc1)c1ccccc1` (stereo not given), -20.7%.
Under `COc1cc(NC(=O)c2ccccc2F)c(C(=O)N(C)C)cc1OC` stands -14.8%; under `COc1ccc(NC(C)C(=O)NCCc2cccs2)cc1F` (stereo not given), -13.5%; under `O=C(c1ccccc1)N1CC[C@H]2C[C@@H](c3nnc(C4CC4)o3)O[C@@H]2C1`, -99.2%.
Under `O=C(c1ccccc1)N1CC[C@H]2C[C@H](c3nnc(C4CC4)o3)O[C@@H]2C1` stands -102%; under `CN(CCCc1cnn(C)c1)C(=O)Nc1cccc2[nH]nnc12`, -3.98%; under `Cc1ccccc1Oc1ncccc1CNC(=O)Cn1cccnc1=O`, -16.8%.
In the case of `CC(C)NC(=O)N1CCCC(Cn2cc(-c3ccc(F)cc3)nn2)C1` (stereo not given), the cytotoxicity at 10 µM is 12.5%.
Under `OC1(CNCCSc2ccccn2)CCCNC1` (stereo not given) stands -6.46%.
The figure for `COCCN(C)CC(=O)N1C[C@@H](NC(C)=O)[C@H](c2ccc(OC)cc2)C1` is 1.45%.
Under `NC(=O)c1csc(N2CCCC(c3nc4ccccc4[nH]3)C2)n1` (stereo not given) stands 8.5%; under `Nc1cnc(-c2ccc(F)cc2Cl)cn1`, -136%.
For the compound `CSc1nccc(NCc2cc3n(n2)CCCN(S(C)(=O)=O)C3)n1`, the cytotoxicity at 10 µM was 3.25%.
The figure for `COc1ccc(C(=O)N2CCN(c3cc(CCN)nc(C)n3)CC2)cc1` is -8.56%; for `CN(Cc1cc2n(n1)CCCN(C(=O)N1CCCC1)C2)Cc1nccs1` it is -0.63%; for `CN(CCCc1cnn(C)c1)C(=O)Nc1cccc2[nH]ncc12` it is -1.89%.
The figure for `COCCN1CC(C(=O)N(CCN(C)C)Cc2ccc(C)s2)CC1=O` (stereo not given) is 1.98%; for `COc1cccc(OCC2CCCN(C(=O)c3ncoc3C3CC3)C2)c1` (stereo not given) it is 3.79%; for `c1ccc2c(c1)CCN(c1ncnc3sc4c(c13)CCNC4)C2` it is 5.66%.
On to `CCc1csc(CCNC(=O)C2CC(=O)N(C(C)C)C2)n1` (stereo not given), for which the cytotoxicity at 10 µM is -11.9%.
Under `Cc1nn2c(N3CCC(O)C3)cc(-c3ccccc3)nc2c1C` (stereo not given) stands -11.5%.
The figure for `Cn1c(Cn2ccnc2)nnc1C1CCN(C(=O)C2(C)CC2)CC1` is -9.7%.
The figure for `N#CCCSc1sc2c(O)cc(O)nc2c1C#N` is -6.11%; for `CC(C)c1cc(COCCCC(=O)O)no1` it is 11.1%.
For `O=C(CCc1nccs1)N1CCCC(n2cccn2)C1` (stereo not given), the cytotoxicity at 10 µM is -14.4%.
Under `Cc1nc(C)n(CC2CCCN2CC(=O)NC2CCOCC2)n1` (stereo not given) stands -4.43%; under `CS(=O)(=O)NCC1CCCN(C(=O)c2cccc(F)c2)C1` (stereo not given), -6.93%; under `Cc1noc(CN2CCCC2c2noc(C3CC3)n2)n1` (stereo not given), -23.6%.
The figure for `Cn1nccc1-c1ccc2nc(C3CCN(CC4CC4)CC3)nn2c1` is 5.85%.
On to `Cc1cnc(N2Cc3nccn3CC(Cn3ncccc3=O)C2)nc1` (stereo not given), for which the cytotoxicity at 10 µM turned out to be 7.54%.
The figure for `CCO[C@H]1CN(CC2CCOCC2)[C@@H]2CCCO[C@H]12` is -109%.
As to `NCC1CCC2(CCN(C(=O)c3ccccn3)CC2)CO1` (stereo not given), the cytotoxicity at 10 µM is -111%.
Under `CCOC[C@]12COC[C@H]1CN(Cc1ccc3c(c1)OCO3)C2` stands -119%; under `O=C(c1ccccc1)N1CCS(=O)(=O)[C@@H]2CCNCC[C@@H]21`, -127%.
With `CC(=O)N1CCO[C@@H]2CN(Cc3ccccc3Cl)C[C@@H]2C1`, the cytotoxicity at 10 µM is -110%.
Under `CCn1ncc2c1C(COC)N(C(=O)c1cscn1)CC2` (stereo not given) stands -98.1%; under `Cc1nc(CN2C(=O)COC3(CCN(Cc4ccsc4)CC3)C2C)cs1` (stereo not given), -123%; under `Cc1oncc1C(=O)NCc1cc(=O)n2c(n1)CN(CC(C)C)CCC2`, -0.187%.
The figure for `CN(C)C(=O)COCC1CN(S(C)(=O)=O)Cc2ncn(C)c21` (stereo not given) is 4.39%; for `O[C@@H]1CC(CNCc2ccc(F)cc2)(COc2cccnc2)C[C@@H]1O` (stereo not given in full) it is -10.8%.

The record behind these values is ChEMBL document CHEMBL4513216, “Probing the Open Global Health Chemical Diversity Library for Multistage-Active Starting Points for Next-Generation Antimalarials” (ACS Infect Dis, 2020).
